System: MS2 coat protein
Assay: apparent Kd, MS2 coat protein; higher = weaker binding; RNA-MaP array; FMN 200 µM where present
Summary of the method: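 Stalled E. coli RNA polymerase transcribed each design on Illumina sequencing-chip clusters. The clusters were titrated with SNAP-549-labelled MS2 coat protein, starting at 0.7 or 1.5 nM and doubling up to 3 µM, first without ligand and then with constant ligand, in 100 mM Tris-HCl pH 7.5, 80 mM KCl, 4 mM MgCl2, BSA, DTT, yeast tRNA and Tween-20. Green signal was normalised to red-channel RNA signal and to the control-cluster median Fmax. The apparent Kd is the median of filtered binding-curve fits made for each cluster.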

[1] = designed as: OFF switch for flavin mononucleotide, no ligand
[2] = ligand present: flavin mononucleotide, designed as: OFF switch for flavin mononucleotide
[3] = designed as: ON switch for flavin mononucleotide, no ligand
[4] = ligand present: flavin mononucleotide, designed as: ON switch for flavin mononucleotide

Sequence | apparent Kd [1] [nM] | apparent Kd [2] [nM] | apparent Kd [3] [nM] | apparent Kd [4] [nM]
UUUACCAGAGGAUAUGCGAAUAAAUAAAACUUUUUUUUUUAACAUGAGGAUCACCCAUGUAGAAGGCUGCUUUU | 25.4 | 23.6 |  | 
CCGGAAAUACAGGAUAUAGGAGUAAAUAUACUCCUAGAAGGGUAUACAUGAGGAUCACCCAUGUGUCCUACCGG | 26.6 | 27.3 |  | 
GUGUCUAACUAGAAGGCCGAUAGCAAAGCUAUCGGAGGAUAUGGGUUCCGGAAACGGACAUGAGGAUCACCCAUGUGGCACAAA |  |  | 103 | 13.8
CUCACUCCAAAGAGCGCGUCUGCCUGAGAAGGGUGCUAAUUAAUUACAUGAGGAUCACCCAUGUCACAGGAUAUCAGGGUCGCU |  |  | 622 | 230
AUUUAAUUUAAUAAGAUCACAUGAGGAUCACCCAUGUAUAUAUAGGAUAUCAGCUCGUGUAGAGCUGAGAAGGAUAUAUACUAU | 316 | 204 |  | 
GAAAUUACAUGAGGAUCACCCAUGUAGGAUAUCGCUAUUGUAAUCAUGUUACAUGAUUACAAUAGCGAGAAGGACGUGAGAAAG | 22.9 | 25.6 |  | 
UUACAUACAAAGGUACAUGAGGAUCACCCAUGUUUGUUGGGAAGAAGGGUAACAGUACUACAUUUAUAGGAUAUUUCACAAAUA |  |  | 95.5 | 64
CUUGUACAUGAGGAUCACCCAUGUUAGGAUAUCUCGCCGUCGGCUUGCCGACGGUAUUAGAGAAGGGACAAGGG | 22.5 | 26.7 |  | 
AAAAGAGUAGGAUAUCUGACGCGAAACAUGAGGAUCACCCAUGUAGGGCGGUCCUGCUUAAGAGAAGGGCUCAAAU | 99.6 | 230 |  | 
UGUCGGAGCAGAGGAUAUUACAUGAGGAUCACCCAUGUAUGAACCAAUAGCUGGAAACAGGAAUGUAAGAAGGCUGCUCCGACA | 6.17 | 30.1 |  | 
AACUCUGAGAAGGAUAUACAGUGCGAAAGGACAGUAGAAGGUUUCACAUGAGGAUCACCCAUGUCGAAUAGUGA | 24.7 | 33.8 |  | 
GCUGCGCGAGGAUAUGCGGUUCGCGCGGUGGCCCGUGGCGGACAUGAGGAUCACCCAUGUAGAAGGCGUGCGGG | 11.1 | 12.1 |  | 
GGAUCCAACACAGGAUAUGCUGGACUUUGUCCAGCAGAAGGGUGACAUGAGGAUCACCCAUGUAAUAGGAUCCAUAUAUUUAAU |  |  | 624 | 198
UAUGACAUGAGGAUCACCCAUGUCAGCGAGAAAUGAGAGUCACAGGAUAUGUUUUCGGCCGGCAGACAGAAGGGUGACCCUCCG |  |  | 7.33 | 6.74
UAAAAGUGAGGAUAUCCAAUAUAUGACAUGAGGAUCACCCAUGUUUCCACUCGUACCUCCGGAGAAGGCACAAAGU | 29.5 | 28.5 |  | 
AGCUAGUGAGGAUAUACGAACAUGUCAAAAGACGUGAAUAAACAUGAGGAUCACCCAUGUAGAAGGCACUAGCA | 17.5 | 16.2 |  | 
UGGACCGAGCUAUCGGUUGACUCGAAGGAUAUGACAUGAGGAUCACCCAUGUGGGAUCUAAAUUGUCAGAAGGUUGGUUCUGGG | 367 | 140 |  | 
GCUUUAGCACAUGAGGAUCACCCAUGUAGCGUGGGCUUACACAGAAGGGCAAACCGUUACGGGAUGUAGGAUAUGUGCAAAAUG |  |  | 196 | 68.6
GCAUGACAAAGUCAUGCAAUACGAACAUGAGGAUCACCCAUGUAGGAUAUGCUACUCAAAGAGUAGCAGAAGGACAUGUGUCUU | 33.2 | 182 |  | 
UUAAUUAAUUAAUUGCAGAAACAUGAGGAUCACCCAUGUAUAUAGGAUAUCGUCAGGAAUACUGACGAGAAGGAUAUACACUGC | 23.4 | 32.5 |  | 
UGUCGGAGCAGAGGAUAUUACAUGAGGAUCACCCAUGUAUGAACCAAUCGCUGGAAACAGCAAUGUAAGAAGGCUGCUCCGACA | 10.3 | 73.7 |  | 
CGAACUAAGUAGAAGGCAGUCUUAAAAUAGGACUGAGGAUAUACAUGAGGAUCACCCAUGUACUCCUUUAAUAAGUUUGAAAUA | 5.31 | 5.38 |  | 
UGGAAUUGCGAGAAGGACAUGAGGAUCACCCAUGUAGGAUAUCGACCUAGGUGCAGAUCGUUAUAGGAUCUCUUCGCUUCUAGG |  |  | 16.7 | 7.14
GCAGAACAUGAGGAUCACCCAUGUCUCUAAAGUCGAGGAUAUGGGCAGGUUAUAUCCGAACCAGAAGGCGAUCUGC |  |  | 127 | 43.8

Sequence | apparent Kd [1] [nM] | apparent Kd [2] [nM] | apparent Kd [3] [nM] | apparent Kd [4] [nM]
UGCAUGUAAGGAUAUGCAUCCGCCGACGUCCCGGCGCCACAGCAGAAGGUACAUGAGGAUCACCCAUGUGUCCC | 21.3 | 49.2 |  | 
AUAUCUAUAUCAGGAUAUGGACAGGCCUGUCCGUAUUGAGACAGUAACAUGAGGAUCACCCAUGUCCAGAAGGGAUCUAUAUAU | 53.7 | 45.7 |  | 
AAAUACGUAAAGGACACAUGAGGAUCACCCAUGUUUCUGUUCAAGGAUAUGAGGUGAAUGAUCCGUCAGAAGGUGAACUUGCUU |  |  | 117 | 624
AAAGUGUGAGGAUAUCCGGGACUGGGCCGGGAGGUUCGGAAGGAGAAGGCACAUGAGGAUCACCCAUGUAACGG | 59.3 | 44.3 |  | 
ACCAAUGCAGGAUAUACAUGAGGAUCACCCAUGUAUAACCUACAUAGAUGAUUAUCAUGUAGAAGGGCAUUGGA | 11.7 | 8.43 |  | 
GAACCUAAGUUAGGAUAUGUCUAAGAAAGCUGACAUGAGGAUCACCCAUGUGAAUGCAAAGAAUGGCAGAAGGGAUAUGGGUGG |  |  | 73 | 76.8
ACCCUGUCAGGAUAUCCUGCUGUGCGGCCUCUGUAUUCAAGGGAGAAGGGACAUGAGGAUCACCCAUGUAUGAG | 40.6 | 47.5 |  | 
ACAUACAUUCGAGGAUAUCGGUGAUUAAUUUUACGAGAAGGCGAUAAAAGAUAUAAAAUUUUAGACAUGAGGAUCACCCAUGUA |  |  | 28.6 | 27.1
UAGUUGCUAGGAUAUACUUGGGCAACUACUGAACCUAUAUAACAUGAGGAUCACCCAUGUAGAAGGAGCAUAUA | 23.1 | 19.1 |  | 
AGAUUCAUGGCCCGUUCGGGCUCACAUGAGGAUCACCCAUGUGAGGAUAUGACGUACCUGACUCGUCAGAAGGCGCAUGCGAAU | 7.41 | 13.7 |  | 
UUGGACGUCGUAGGAUAUGUAGGAUAUUCCUACAUGAGGAUCACCCAUGUUGACAUGGAAGAAGGGCAGAAGGACGAUGUCCAU |  |  | 548 | 8.38
AAACACGGACAUGAGGAUCACCCAUGUGGCGAAAGCCUUGGGAGAAGGAUUAAUGCAAAGCAUAAAUAGGAUAUUCAUACCGUG |  |  | 1270 | 243
GGCGAACAGGCUAACAUGAGGAUCACCCAUGUGGACUCAUGGUAGGAUAUCGGGAAGGAGGAAACCGAGAAGGGCCGGUGAGCG |  |  | 158 | 39.5
GUCAGCUCGUAAGGAUAUACAACACUGCUUCGGCAGUGUAUUAAGAUCACAUGAGGAUCACCCAUGUAGAAGGCACGAGCUGAU | 7.06 | 18.9 |  | 
ACAUGAUACAAGAAGGAUGUAUUUGAUUUGAUCAUAGGAUAUUGUUAUAUUGUUUACUCUAAUAACAUGAGGAUCACCCAUGUA |  |  | 7.04 | 6.95
CCGGAAGUACAGGAUAUCGUAACGGAAACGUUACGAGAAGGGUAUACAUGAGGAUCACCCAUGUGUCCUACCGG | 28.3 | 26.6 |  | 
UUAUCUUGUCAAGGAUAUGUAGUAUUGAUCUGAAAACAUGAGGAUCACCCAUGUAUACGGUGGGAACAGAAGGUGAAUGUUGAA | 679 | 670 |  | 
GGUGCGUAUGUGAGGAUAUGCUGGUCCUUGGAUCGGCAGAAGGUACAUGAGGAUCACCCAUGUGGUGUCGUUCU | 382 | 251 |  | 
UUUUGGCAUGUAGGAUAUGGGUCCGAUUAGGAUUUAGAAGGACAUGAGGAUCACCCAUGUGCAUUUAAUUGGUCAUUACCUUUU | 84.9 | 115 |  | 
GUACUGUAGUGAGGAUAUACGAGAACGAUAGUUCGGCGAUCCAUUUAUACAUGAGGAUCACCCAUGUAGAAGGCACUUCAGUAC | 6.26 | 72.5 |  | 
GGUCCAUCUGUUAGGAUAUGCUUUGGGCUUCCGCAGUAGAAGGAACAUGAGGAUCACCCAUGUCCGAUGCCGUC | 25.1 | 30.3 |  | 
CCGGUUUAUGGAGGAUAUGGAGCCUUAUUGGCUCCAGAAGGCUAAUAACAUGAGGAUCACCCAUGUCGGCGGUCUAAUGACCGA |  |  | 33.1 | 20.6
UUGUUAUAUGUAGGAUAUGCGUGUUAUUAUUAUGCAGAAGGACAUGAGGAUCACCCAUGUGUAUUAUUAUUAUAUAUUAUAUAU | 20.3 | 18.1 |  | 
AAGUCUGGACGAGGAUAUCAGUUGUAUCUGGCAUCAACAUGAGGAUCACCCAUGUUGCAAUAGGGUGAGAAGGCGUUUGGGCAA |  |  | 278 | 29.7
